For data set [1], the system named is HepG2. Nature of the data set: Induction of apoptosis in human HepG2 cells assessed as increase in caspase-3 concentration by colorimetric assay relative to untreated control. In kind it is functional.
Data set [2] relates to MCF7. The data set is described as follows: Cytotoxicity against human MCF7 cells after 96 hrs by […]. The data set is classed as functional, cell-based. To be noted: MCF7, 96 h. A digest of the protocol: (§1)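 Cells seeded at 10 × 10^3/well and held 24 h at 37 °C, 5% CO2. Serum-free RPMI-1640 then added with sample at final 1000, 500, 200, 100, 50, 20, 10 µg/mL (DMSO ≤1% v/v). Incubated 96 h, then rinsed and fixed in 3.7% formaldehyde in saline for ≥20 min. IC50 taken as 50% loss of monolayer, from a straight-line fit of dose-response data.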

Data set [3] concerns HepG2. The data set is described as follows: Induction of apoptosis in human HepG2 cells assessed as late apoptotic cells after 24 hrs using annexin V/propidium iodide double staining by flow cytometry (reference value: 0.01 %). The data set is classed as functional. (In general: In flow cytometry, cells or beads pass a laser one at a time.)
Data set [4] concerns Vero. Nature of the data set: Cytotoxicity against african green monkey Vero cells after 96 hrs […]. In kind it is cell-based. To be noted: chlorocebus sabaeus. A digest of the protocol:
as §1

Data set [5] concerns HepG2. The data set is described as follows: Induction of apoptosis in human HepG2 cells assessed as necrotic cells after 24 hrs using annexin V/propidium iodide double staining by flow cytometry (reference value: 0.64 %). In kind it is functional.
Data set [6] concerns HepG2. Nature of the data set: Cytotoxicity against human HepG2 cells after 96 hrs by […]. The data set is classed as functional, cell-based. To be noted: HepG2, 96 h. A digest of the protocol:
as §1

In data set [7] the test system is HepG2. The data set is described as follows: Cell cycle arrest in human HepG2 cells assessed as reduction in cells at S-phase after 24 hrs by flow cytometry (reference value: 43.65 +/- 1.1%). The data set is classed as functional. More on the design: scale not given: the % may be the effect or the level left.
Data set [8] deals with PC-3. Nature of the data set: Cytotoxicity against human PC3 cells after 96 hrs […]. As to conditions: PC-3, 96 h. The data set is classed as functional, cell-based. A digest of the protocol:
as §1

Data set [9] deals with HepG2. The data set is described as follows: Induction of apoptosis in human HepG2 cells assessed as viable cells after 24 hrs using annexin V/propidium iodide double staining by flow cytometry (reference value: 99.35 %). In kind it is functional.
The subject of data set [10] is HepG2. Nature of the data set: Induction of apoptosis in human HepG2 cells assessed as early apoptotic cells after 24 hrs using annexin V/propidium iodide double staining by flow cytometry (reference value: 0.00 %). The data set is classed as functional.
Data set [11] concerns HepG2. Nature of the data set: Cell cycle arrest in human HepG2 cells assessed as increase in cells at G0/G1-phase after 24 hrs by flow cytometry (reference value: 44.74 +/- 0.6%). The data set is classed as functional.
The subject of data set [12] is A549. Nature of the data set: Cytotoxicity against human A549 cells after 96 hrs by […]. The data set is classed as functional, cell-based. To be noted: A549, 96 h. Put shortly:
as §1

Data set [13] concerns PC-3. Nature of the data set: Induction of apoptosis in human PC3 cells assessed as late apoptotic cells after 24 hrs using annexin V/propidium iodide double staining by flow cytometry (reference value: 0.03 %). The data set is classed as functional.
Data set [14] deals with PC-3. Nature of the data set: Induction of apoptosis in human PC3 cells assessed as early apoptotic cells after 24 hrs using annexin V/propidium iodide double staining by flow cytometry (reference value: 0.00 %). In kind it is functional.
Data set [15] has as its system PC-3. Nature of the data set: Induction of apoptosis in human PC3 cells assessed as increase in caspase-3 concentration by colorimetric assay relative to untreated control. In kind it is functional.
The test system of data set [16] is PC-3. The data set is described as follows: Cell cycle arrest in human PC3 cells assessed as increase in cells at G0/G1-phase after 24 hrs by flow cytometry (reference value: 49.80 +/- 0.6%). In kind it is functional.
Data set [17] relates to PC-3. The data set is described as follows: Induction of apoptosis in human PC3 cells assessed as viable cells after 24 hrs using annexin V/propidium iodide double staining by flow cytometry (reference value: 99.60 %). In kind it is functional.
Data set [18] concerns PC-3. The data set is described as follows: Induction of apoptosis in human PC3 cells assessed as necrotic cells after 24 hrs using annexin V/propidium iodide double staining by flow cytometry (reference value: 0.640.36 %). The data set is classed as functional.
Data set [19] deals with PC-3. Nature of the data set: Cell cycle arrest in human PC3 cells assessed as reduction in cells at S-phase after 24 hrs by flow cytometry (reference value: 32.12 +/- 0.9%). More on the design: scale not given: the % may be the effect or the level left. The data set is classed as functional.

What is called IC50 is the point on the concentration scale where inhibition reaches its midpoint.

With `CC1=C2CC[C@H]3O[C@]3(C)CC/C(C)=C\CC/C(C)=C/[C@H]2OC1=O`, the “fold change (FC)” value in [1] stood at 2. The half-inhibitory concentration (IC50) worked out at 29 µM in data set [2], 20 µM in data set [6], 112 µM in data set [8] and 201 µM in data set [12]. Further, the Activity is 1.76% in data set [3]; “Non-toxic” in data set [4]; 3.08% in data set [5]; 7.11% in data set [7]; 93.93% in data set [9]; 1.23% in [10]. Also, in data set [11], the Activity was found to be 51.9%.

In the case of `C/C1=C/C2OC(C)(CCCC/C(C)=C\CC1)C(O)C2C(C)C` (stereo not drawn), the “fold change (FC)” value in data set [1] amounted to 2.6. Besides, the Activity in data set [3] was 2.18%; in data set [4], “Non-toxic”; in data set [5] it was 2.99%; in [7] it was 8.33%; in data set [9] it was 93.61%; in data set [10], 1.22%. Also, the Activity in data set [11] is listed as 53.57%. The values for the 50% inhibitory concentration (IC50) in data set [6], in data set [8] and in data set [12] were 20 µM, 31.5 µM and 197 µM, respectively.

Take `C=C1CC[C@@H]2[C@H]([C@@H]3[C@H](C)CC[C@H]13)C2(C)C`: the 50% inhibitory concentration (IC50) in data set [2] turned out to be 20 µM; in data set [6], 20 µM; in data set [8], 9.3 µM; in [12], 98.4 µM. In addition, the Activity in data set [13] is listed as 2.18%; in data set [4], “Non-toxic”; in data set [14], 1.63%; in data set [16] it was 64.83%; in data set [17], 91.85%; in data set [18] it was 4.34%. Also, the Activity in data set [19] came to 23.29%. Further, in [15], the “fold change (FC)” value is 2.1.

On to `COc1cccc2c1C(=O)c1c(O)c3c(c(O)c1C2=O)C[C@@](O)(C(=O)CO)C[C@@H]3O[C@H]1C[C@H](N)[C@H](O)[C@H](C)O1` [DOXORUBICIN], for which, in [4], the Activity entry is “Non-toxic”. The results for the 50% inhibitory concentration (IC50) in [6] and in data set [8] were 0.48 µM and 0.5 µM, respectively.

For `CC1=C2CC[C@@H]3O[C@]3(C)CC/C(C)=C/CC/C(C)=C/[C@@H]2OC1=O`, the IC50 in [2] was determined as 25 µM; in data set [6], 94 µM; in data set [8], 216 µM; in [12], 73.8 µM. Also, in data set [4], the Activity result is on record as “Non-toxic”.
